Results: ChEMBL document CHEMBL5678802, “Small-molecule p21-activated kinase inhibitor PF-3758309 is a potent inhibitor of oncogenic signaling and tumor growth” (Proc Natl Acad Sci U S A, 2010)

Tests used:
[1] = molecular target: Ribosomal protein S6 kinase alpha-3 (Homo sapiens, UniProt P51812); test: Inhibition of human RSK2 assessed as inhibition constant in presence of ATP
[2] = molecular target: T1, Proto-oncogene tyrosine-protein kinase Src (Homo sapiens, UniProt P12931); test: Inhibition of human SRC in presence of ATP by cellular assay
HuP-T4 = test: Antiproliferative activity against human HuP-T4 cells assessed as inhibition of cell proliferation incubated for 3 days by CellTiter-Glo Luminescent Cell Viability Assay; type: functional, cell-based; conditions: HuP-T4, 72 h
Summary of the method: (§1)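 Cancer cell lines seeded in 384-well plates on day 1; compound added on day 2 and left for 3 days. On day 5 all medium was aspirated, and viable cells were quantified by CellTiter-Glo luminescence, which measures cellular ATP. Dose-dependent effects on proliferation were determined.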

[3] = Inhibition of YFP/YFP variant coding sequence fused ARF1/gamma-COP (unknown origin) expressed in HEK293 cells incubated for 8 to 24 hrs by fluorescence based analysis; type: cell-based, Homo sapiens
[4] = molecular target: T2, Protein kinase C theta type (Homo sapiens, UniProt Q04759); test: Inhibition of human PKCtheta in presence of ATP
[5] = molecular target: T2, Protein kinase C theta type; test: Inhibition of human PKCtheta in presence of ATP by cellular assay
[6] = molecular target: Serine/threonine-protein kinase Chk2 (Homo sapiens, UniProt O96017); test: Inhibition of human CHK2 in presence of ATP relative to control; conditions: concentration not given here
HCT-116 [7] = test: Induction of cell cycle arrest in human HCT-116 cells assessed as accumulation of cells at G0/G1 phase at 100 nM measured after 48 hrs by fluorescence activated cell sorter analysis (reference value: 50.74%); type: functional
[8] = molecular target: T3, Receptor-type tyrosine-protein kinase FLT3 (Homo sapiens, UniProt P36888); test: Inhibition of human FLT3 assessed as inhibition constant in presence of ATP
T3 sequence (P36888 whole entry): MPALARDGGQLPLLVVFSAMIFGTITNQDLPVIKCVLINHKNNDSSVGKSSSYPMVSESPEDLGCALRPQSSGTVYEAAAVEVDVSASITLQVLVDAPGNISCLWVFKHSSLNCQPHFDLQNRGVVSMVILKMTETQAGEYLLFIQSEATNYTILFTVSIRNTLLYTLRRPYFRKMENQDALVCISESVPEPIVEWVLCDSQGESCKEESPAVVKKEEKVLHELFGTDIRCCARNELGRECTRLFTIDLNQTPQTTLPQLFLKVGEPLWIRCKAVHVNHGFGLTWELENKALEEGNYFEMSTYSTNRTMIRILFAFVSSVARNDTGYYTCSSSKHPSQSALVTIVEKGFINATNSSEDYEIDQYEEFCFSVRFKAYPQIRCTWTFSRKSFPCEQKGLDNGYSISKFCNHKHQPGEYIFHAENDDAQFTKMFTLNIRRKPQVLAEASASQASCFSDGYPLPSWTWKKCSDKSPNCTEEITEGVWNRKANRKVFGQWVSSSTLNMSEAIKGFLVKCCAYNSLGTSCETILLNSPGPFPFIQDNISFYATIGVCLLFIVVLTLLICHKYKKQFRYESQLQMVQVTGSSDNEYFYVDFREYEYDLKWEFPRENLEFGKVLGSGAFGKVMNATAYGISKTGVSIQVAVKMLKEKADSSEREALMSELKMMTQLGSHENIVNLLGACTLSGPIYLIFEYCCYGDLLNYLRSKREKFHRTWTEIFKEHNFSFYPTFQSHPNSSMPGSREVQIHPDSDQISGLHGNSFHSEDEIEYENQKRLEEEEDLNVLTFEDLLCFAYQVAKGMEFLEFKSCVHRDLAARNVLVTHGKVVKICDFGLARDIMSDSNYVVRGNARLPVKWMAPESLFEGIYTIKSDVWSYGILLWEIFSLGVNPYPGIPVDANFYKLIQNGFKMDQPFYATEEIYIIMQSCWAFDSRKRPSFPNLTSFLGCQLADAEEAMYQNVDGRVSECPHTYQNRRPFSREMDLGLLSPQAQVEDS

SK-MES-1 = test: Antiproliferative activity against human SK-MES-1 cells assessed as inhibition of cell proliferation incubated for 3 days by CellTiter-Glo Luminescent Cell Viability Assay; type: functional, cell-based; conditions: SK-MES-1, 72 h
Summary of the method: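 Cells of each line were plated in 384-well plates on day 1 and exposed to compound from day 2 for 3 days. On day 5 all medium was aspirated. Viable cell number was read by CellTiter-Glo luminescence, which quantifies cellular ATP.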

[9] = molecular target: Serine/threonine-protein kinase D1 (Homo sapiens) (UniProt Q15139); test: Inhibition of human PKCmu in presence of ATP relative to control; conditions: concentration not given here
MDA-MB-453 = test: Antiproliferative activity against human MDA-MB-453 cells assessed as inhibition of cell proliferation incubated for 3 days by CellTiter-Glo Luminescent Cell Viability Assay; type: functional, cell-based; conditions: MDA-MB-453, 72 h; summary of the method: as §1
[10] = Antiproliferative activity against human GTL16S4 acquired resistance cells assessed as inhibition of cell proliferation incubated for 3 days by CellTiter-Glo Luminescent Cell Viability Assay; type: functional, cell-based; conditions: 72 h; summary of the method: as §1
[11] = molecular target: Tyrosine-protein kinase Yes (Homo sapiens, UniProt P07947); test: Inhibition of human YES1 in presence of ATP relative to control; conditions: concentration not given here
HCT-116 [12] = test: Antitumor activity against human HCT-116 cells xenografted in nude mouse assessed as tumor growth inhibition at 15 mg/kg, po administered twice daily for 9 to 18 days relative to control; type: functional; conditions: time 9-18 day, read-out: TGI
[13] = Inhibition of NF-kappaB signaling in HEK293T cells preincubated with compound for 0.5 hrs followed by TNFalpha stimulation and measured after 7 hrs by Steady-Glo luciferase assay; type: cell-based; conditions: Homo sapiens, HEK-293T
NCI-H1666 = test: Inhibition of anchorage independent cell growth in human NCI-H1666 cells incubated for 6 days by Alamar blue reagent based fluorescence plate reader analysis; type: functional; conditions: NCI-H1666, 144 h
A549 = test: Antitumor activity against human A549 cells xenografted in nude mouse assessed as tumor growth inhibition at 10 mg/kg, po administered once daily for 9 to 18 days relative to control; type: functional; conditions: time 9-18 day, read-out: TGI
Summary of the method: (§2)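 Tumor cells were implanted s.c. into the right flank of female nu/nu nude mice aged 6–8 weeks. Animals were randomized into treatment groups once tumors were established (example: day 8 postimplant, about 170 mm3, animals >22 g). Compound in 0.5% methylcellulose was given by oral gavage. Tumors were measured with calipers two to three times per week.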

[14] = molecular target: T1, Proto-oncogene tyrosine-protein kinase Src; test: Inhibition of human SRC in presence of ATP relative to control; conditions: concentration not given here
[15] = molecular target: Protein kinase C beta type (Homo sapiens, UniProt P05771); test: Inhibition of human PKCbeta-II in presence of ATP
HCC1806 = test: Antiproliferative activity against human HCC1806 cells assessed as inhibition of cell proliferation incubated for 3 days by CellTiter-Glo Luminescent Cell Viability Assay; type: functional, cell-based; conditions: HCC1806, 72 h; summary of the method: as §1
GTL 16 cell line = test: Antitumor activity against human GTL-16 cell line xenografted in nude mouse assessed as tumor growth inhibition at 10 mg/kg, po administered once daily for 9 to 18 days relative to control; type: functional; conditions: time 9-18 day, read-out: TGI; summary of the method: as §2

T2 sequence (Q04759 whole entry): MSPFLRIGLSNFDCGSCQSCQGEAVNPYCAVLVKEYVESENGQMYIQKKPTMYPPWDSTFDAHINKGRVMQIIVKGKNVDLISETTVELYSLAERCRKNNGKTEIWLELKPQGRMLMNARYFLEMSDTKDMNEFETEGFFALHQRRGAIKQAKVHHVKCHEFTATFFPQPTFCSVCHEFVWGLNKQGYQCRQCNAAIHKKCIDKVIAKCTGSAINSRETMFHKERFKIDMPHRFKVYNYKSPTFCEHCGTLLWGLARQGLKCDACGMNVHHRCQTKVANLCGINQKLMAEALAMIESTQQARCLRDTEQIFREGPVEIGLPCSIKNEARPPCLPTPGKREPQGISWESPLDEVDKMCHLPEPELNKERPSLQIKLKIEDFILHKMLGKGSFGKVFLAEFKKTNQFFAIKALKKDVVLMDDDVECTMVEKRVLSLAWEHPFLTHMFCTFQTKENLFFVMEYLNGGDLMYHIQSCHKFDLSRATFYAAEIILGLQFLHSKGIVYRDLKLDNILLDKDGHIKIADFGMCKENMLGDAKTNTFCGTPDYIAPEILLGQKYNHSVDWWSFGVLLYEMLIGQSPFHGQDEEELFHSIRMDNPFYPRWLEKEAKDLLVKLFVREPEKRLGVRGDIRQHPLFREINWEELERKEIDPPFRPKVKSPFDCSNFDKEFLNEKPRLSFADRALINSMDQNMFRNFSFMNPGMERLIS
T1 sequence (P12931 2-536 limits assumed): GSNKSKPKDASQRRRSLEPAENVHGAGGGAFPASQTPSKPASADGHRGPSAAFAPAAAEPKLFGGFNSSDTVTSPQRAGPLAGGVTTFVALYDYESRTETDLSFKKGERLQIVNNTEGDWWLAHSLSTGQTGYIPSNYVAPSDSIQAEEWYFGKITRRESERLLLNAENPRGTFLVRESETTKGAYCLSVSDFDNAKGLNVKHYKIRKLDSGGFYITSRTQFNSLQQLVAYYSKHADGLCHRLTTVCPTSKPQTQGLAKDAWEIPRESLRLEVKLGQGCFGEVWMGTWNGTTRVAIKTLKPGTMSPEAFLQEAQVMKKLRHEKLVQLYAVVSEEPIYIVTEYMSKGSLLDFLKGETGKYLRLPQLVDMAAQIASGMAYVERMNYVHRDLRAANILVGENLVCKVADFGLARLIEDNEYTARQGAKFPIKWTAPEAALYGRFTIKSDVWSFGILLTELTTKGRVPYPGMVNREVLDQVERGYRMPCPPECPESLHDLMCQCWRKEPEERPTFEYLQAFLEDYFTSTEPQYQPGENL
Chain of Ribosomal protein S6 kinase alpha-3 (P51812 whole entry): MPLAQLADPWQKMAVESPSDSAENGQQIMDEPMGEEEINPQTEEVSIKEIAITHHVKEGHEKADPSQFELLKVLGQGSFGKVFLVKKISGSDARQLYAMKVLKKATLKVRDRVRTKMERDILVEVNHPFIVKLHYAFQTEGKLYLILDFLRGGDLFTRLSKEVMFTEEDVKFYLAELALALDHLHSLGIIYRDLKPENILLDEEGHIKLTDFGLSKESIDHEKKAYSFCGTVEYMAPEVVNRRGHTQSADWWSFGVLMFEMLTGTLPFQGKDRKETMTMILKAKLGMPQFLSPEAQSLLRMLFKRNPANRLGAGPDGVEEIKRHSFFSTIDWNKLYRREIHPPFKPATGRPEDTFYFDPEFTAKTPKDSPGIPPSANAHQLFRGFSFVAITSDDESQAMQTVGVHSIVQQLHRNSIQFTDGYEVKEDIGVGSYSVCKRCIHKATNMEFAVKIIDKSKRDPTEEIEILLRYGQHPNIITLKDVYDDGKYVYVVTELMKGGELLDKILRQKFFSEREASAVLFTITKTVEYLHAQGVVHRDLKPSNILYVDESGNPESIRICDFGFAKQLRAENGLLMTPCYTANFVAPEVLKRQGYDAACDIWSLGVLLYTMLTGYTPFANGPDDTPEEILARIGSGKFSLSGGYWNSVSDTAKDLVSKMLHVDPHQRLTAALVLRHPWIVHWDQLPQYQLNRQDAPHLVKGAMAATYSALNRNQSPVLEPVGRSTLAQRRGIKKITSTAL
Chain of Tyrosine-protein kinase Yes (P07947 2-543 limits assumed): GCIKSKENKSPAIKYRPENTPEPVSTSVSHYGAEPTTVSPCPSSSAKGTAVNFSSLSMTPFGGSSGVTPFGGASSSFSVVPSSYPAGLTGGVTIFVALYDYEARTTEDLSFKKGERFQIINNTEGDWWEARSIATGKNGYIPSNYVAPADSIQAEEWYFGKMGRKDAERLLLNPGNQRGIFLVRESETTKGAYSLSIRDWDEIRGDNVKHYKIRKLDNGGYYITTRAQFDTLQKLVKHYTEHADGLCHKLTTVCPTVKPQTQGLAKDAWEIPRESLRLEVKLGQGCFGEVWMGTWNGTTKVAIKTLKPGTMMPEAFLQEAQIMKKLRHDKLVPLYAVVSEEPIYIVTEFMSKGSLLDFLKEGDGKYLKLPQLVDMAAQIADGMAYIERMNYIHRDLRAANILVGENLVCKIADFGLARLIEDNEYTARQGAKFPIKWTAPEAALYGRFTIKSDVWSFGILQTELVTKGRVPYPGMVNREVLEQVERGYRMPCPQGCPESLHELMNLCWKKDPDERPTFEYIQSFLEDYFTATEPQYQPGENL
Chain of Protein kinase C beta type (P05771 whole entry): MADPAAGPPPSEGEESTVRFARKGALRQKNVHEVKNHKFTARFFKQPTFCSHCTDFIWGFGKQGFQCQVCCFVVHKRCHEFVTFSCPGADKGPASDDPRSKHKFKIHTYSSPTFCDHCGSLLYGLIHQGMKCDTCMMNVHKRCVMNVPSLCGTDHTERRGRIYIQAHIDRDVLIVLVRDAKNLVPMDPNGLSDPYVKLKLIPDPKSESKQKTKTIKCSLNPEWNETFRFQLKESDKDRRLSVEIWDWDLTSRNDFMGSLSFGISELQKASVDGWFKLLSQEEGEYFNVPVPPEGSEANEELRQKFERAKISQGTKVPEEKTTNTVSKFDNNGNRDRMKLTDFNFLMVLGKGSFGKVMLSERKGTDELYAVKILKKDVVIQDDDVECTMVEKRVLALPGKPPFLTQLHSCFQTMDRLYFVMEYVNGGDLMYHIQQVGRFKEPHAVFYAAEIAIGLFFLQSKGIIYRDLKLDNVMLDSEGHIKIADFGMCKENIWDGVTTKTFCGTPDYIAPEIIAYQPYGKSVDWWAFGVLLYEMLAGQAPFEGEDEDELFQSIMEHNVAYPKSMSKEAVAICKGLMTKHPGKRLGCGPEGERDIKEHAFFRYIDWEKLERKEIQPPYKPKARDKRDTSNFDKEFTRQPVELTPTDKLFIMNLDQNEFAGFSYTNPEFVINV
Chain of Serine/threonine-protein kinase D1 (Homo sapiens) (Q15139 whole entry): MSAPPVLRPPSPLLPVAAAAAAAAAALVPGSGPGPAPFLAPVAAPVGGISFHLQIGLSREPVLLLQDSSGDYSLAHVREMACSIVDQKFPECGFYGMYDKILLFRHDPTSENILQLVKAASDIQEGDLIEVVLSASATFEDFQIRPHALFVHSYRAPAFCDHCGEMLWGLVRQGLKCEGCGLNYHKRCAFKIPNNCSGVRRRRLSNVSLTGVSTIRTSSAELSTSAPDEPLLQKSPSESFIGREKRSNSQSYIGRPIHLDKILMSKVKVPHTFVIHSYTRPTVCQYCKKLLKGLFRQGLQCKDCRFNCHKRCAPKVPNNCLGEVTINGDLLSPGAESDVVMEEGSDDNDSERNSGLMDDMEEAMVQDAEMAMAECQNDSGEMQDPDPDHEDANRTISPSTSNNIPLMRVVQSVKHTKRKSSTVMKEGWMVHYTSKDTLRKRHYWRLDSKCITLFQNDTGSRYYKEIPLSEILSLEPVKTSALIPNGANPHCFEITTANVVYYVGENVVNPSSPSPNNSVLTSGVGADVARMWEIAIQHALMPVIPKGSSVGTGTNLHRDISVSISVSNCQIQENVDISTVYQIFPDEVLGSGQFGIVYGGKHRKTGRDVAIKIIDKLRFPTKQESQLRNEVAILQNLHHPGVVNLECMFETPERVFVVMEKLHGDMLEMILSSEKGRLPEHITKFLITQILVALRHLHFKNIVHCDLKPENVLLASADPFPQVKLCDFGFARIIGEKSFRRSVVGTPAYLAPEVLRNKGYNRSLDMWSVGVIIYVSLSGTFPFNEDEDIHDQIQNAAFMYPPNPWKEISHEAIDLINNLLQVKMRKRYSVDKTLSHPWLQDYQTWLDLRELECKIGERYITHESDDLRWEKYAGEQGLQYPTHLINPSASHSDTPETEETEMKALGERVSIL
Chain of Serine/threonine-protein kinase Chk2 (O96017 whole entry): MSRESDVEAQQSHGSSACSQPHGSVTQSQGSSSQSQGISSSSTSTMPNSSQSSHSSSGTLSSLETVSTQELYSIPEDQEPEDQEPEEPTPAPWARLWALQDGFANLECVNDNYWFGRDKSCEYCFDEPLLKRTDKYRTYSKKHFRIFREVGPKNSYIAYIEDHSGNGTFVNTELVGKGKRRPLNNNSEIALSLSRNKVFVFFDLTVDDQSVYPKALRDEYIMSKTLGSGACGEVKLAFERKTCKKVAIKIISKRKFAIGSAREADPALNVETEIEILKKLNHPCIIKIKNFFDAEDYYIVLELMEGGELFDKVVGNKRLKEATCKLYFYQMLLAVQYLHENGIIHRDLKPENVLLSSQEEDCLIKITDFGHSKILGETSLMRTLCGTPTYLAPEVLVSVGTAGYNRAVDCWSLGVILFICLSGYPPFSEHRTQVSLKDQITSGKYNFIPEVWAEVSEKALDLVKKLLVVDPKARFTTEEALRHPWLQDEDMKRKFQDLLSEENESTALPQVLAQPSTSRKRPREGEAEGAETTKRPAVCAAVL

For Cc1nc(Nc2n[nH]c3c2CN(C(=O)N[C@H](CN(C)C)c2ccccc2)C3(C)C)c2sccc2n1 [PF-03758309], the Ki [1] was 5 nM, the IC50 [2] was 2210 nM and the IC50 (HuP-T4) was 231 nM. For the same molecule, the IC50 [3] was 7.9 nM, the IC50 [4] was 28 nM and the IC50 [5] was 568 nM. For the same molecule, the inhibition [6] was 103%, the Activity (HCT-116 [7]) was 49.41% and the Ki [8] was 81 nM. It also gave an IC50 (SK-MES-1) of 3.2 nM, an inhibition [9] of 96% and an IC50 (MDA-MB-453) of 13.3 nM. For the same molecule, the IC50 [10] was 10000 nM, the inhibition [11] was 92% and the inhibition in vivo at 15 mg/kg (HCT-116 [12]) was 79%. It also gave an IC50 [13] of 24.2 nM, an IC50 (NCI-H1666) of 6.25 nM and an inhibition in vivo at 10 mg/kg (A549) of 71%. For the same molecule, the inhibition [14] was 96%, the IC50 [15] was 156 nM and the IC50 (HCC1806) was 1.2 nM. The inhibition in vivo at 10 mg/kg (GTL 16 cell line) was 0%.
